# Assay outcomes from PubChem.
# Compounds with a hit are over-represented: about 1.8% of the library has one in this group of screens.
# GalR3 antagonist – blocks the human galanin receptor 3 | HEK293 GalR3-CNG cAMP membrane potential fluorescence; galR3 body fused to GalR1 C-terminus | O60755 | inhibition, % at 3 µM | AID 651719 | hit rate 0.44% among 360,000;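 active = inhibition above the screen-wide average plus 3 SD, cut at about 13% in these data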;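 also: forskolin and galanin both at EC90 stimulate the cells; cAMP rise reported by CNG channel membrane potential dye signal; 0% = forskolin plus galanin with DMSO and 100% = forskolin alone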
# 697 NFkB inh – lowers PMA/ionomycin-induced NF-kB signal in 697 B cells. 697 B-cell NF-kB luciferase reporter, 16 h. hit rate 0.33% among 330,000. inhibition, % at 4 µM; in the data active = inhibition above about 35%
# Jurkat NFkB inh – lowers PMA/ionomycin-induced NF-kB signal in Jurkat cells; hit rate 0.53% among 330,000; PMA/ionomycin-induced NF-kB luciferase reporter, luminescence; AID 435003; inhibition, % at 4 µM; in the data active = inhibition above about 50%
# Gli-Sufu antag – blocks Gli-Sufu signaling in a luciferase reporter; inhibition, % at 5 µM; hit rate 0.74% among 340,000; Sufu-KO-LIGHT fibroblasts, Gli luciferase reporter luminescence;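 active = inhibition above about 55%, limit read from the data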;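 also: 0% = DMSO-treated cells and 100% = wells with medium but no cells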
# NR2E3 ag-1 – human photoreceptor-specific nuclear receptor agonism; Q9Y5X4; CHO-S Gal4-NCOR/VP16-NR2E3 two-hybrid, luciferase; inhibition of corepressor binding, % at 3.98 µM; hit rate 0.35% among 360,000; AID 602229;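 active = inhibition above the mean of all tested compounds plus 3 SD, cut at about 70% in these data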;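 also: 0% = DMSO with NR2E3 transfected cells and 100% = cells lacking NR2E3 construct; higher means lower luciferase signal from less NR2E3 corepressor binding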
# Target sequence (Q9Y5X4 whole entry, looked up, the tested form may be a part): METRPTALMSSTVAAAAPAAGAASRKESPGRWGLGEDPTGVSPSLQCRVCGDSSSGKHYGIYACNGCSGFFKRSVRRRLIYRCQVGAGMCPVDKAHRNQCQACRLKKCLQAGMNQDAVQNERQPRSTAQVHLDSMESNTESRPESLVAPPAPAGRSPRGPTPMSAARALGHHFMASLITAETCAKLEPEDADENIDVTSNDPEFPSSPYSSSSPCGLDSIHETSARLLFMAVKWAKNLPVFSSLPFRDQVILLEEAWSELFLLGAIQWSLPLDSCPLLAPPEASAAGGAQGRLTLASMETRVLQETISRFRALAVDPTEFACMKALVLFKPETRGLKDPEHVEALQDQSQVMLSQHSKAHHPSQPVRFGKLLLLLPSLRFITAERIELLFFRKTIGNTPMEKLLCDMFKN
# NR2E3 ag-2 – activates human photoreceptor nuclear receptor NR2E3; Q9Y5X4; GST-NR2E3/biotin-RetCOR TR-FRET, 1536-well; inhibition of corepressor binding, % at 4.78 µM; hit rate 0.12% among 320,000;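 active = percent inhibition above the cutoff of mean plus 3 SD of all tested compounds, set per screening campaign, cut at about 20% in these data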;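 also: 0% = DMSO wells and 100% = biotin wells as full block of FRET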
#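 system = GST-tagged NR2E3 plus biotinylated RetCOR corepressor | input = 1.35 nM GST-NR2E3 | also added = 7 nM biotin-RetCOR | schedule = 5 h incubation at 4 °C | measured by = TR-FRET with europium anti-GST and streptavidin-D2, 340 nm excitation | read-out = percent loss of FRET ratio relative to control wells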
# NR2E3 ag confirm – NR2E3 agonism confirmed in two-hybrid assay; inhibition, % at 3.98 µM; shares compounds with NR2E3 ag-1; CHO-S mammalian two-hybrid NR2E3-NCOR, luciferase luminescence; hit rate 51% among 2,300;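 active = average inhibition above a cutoff equal to the mean inhibition of all tested compounds plus one SD, cut at about 70% in these data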;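 also: 0% = DMSO in NR2E3 cells and 100% = DMSO in cells lacking NR2E3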
# VP16 counter – GAL4-VP16 reporter inhibition in NR2E3 agonist counterscreen | shares compounds with NR2E3 ag-1 | CHO-S GAL4-VP16 luciferase reporter, luminescence | inhibition, % at 3.98 µM | hit rate 29% among 2,300;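 active = mean inhibition above a cutoff equal to the average over all tested compounds plus one standard deviation, cut at about 70% in these data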;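 also: luciferase from a UAS reporter driven by GAL4-VP16 transactivation; 0% = DMSO with VP16-transfected cells and 100% = DMSO with cells lacking VP16; higher means less reporter light so more repression of VP16 activity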
# Starred values were filed as active, the others as inactive; · = not tested or not shown.
SMILES,GalR3 antagonist,697 NFkB inh,Jurkat NFkB inh,Gli-Sufu antag,NR2E3 ag-1,NR2E3 ag-2,NR2E3 ag confirm,VP16 counter
c1ccc(-c2nc3ccccc3nc2-c2ccc(CN3CCC4(CC3)CNc3ccccc34)cc2)cc1,-2,·,·,·,·,·,·,·
COC1=C(OC)C(=O)C(CCCCCCCCCCO)=C(C)C1=O,-4,·,·,·,54,·,28,52
COc1ccc(Cl)cc1Cn1c(C)c(C(=O)NCc2cccc(Cl)c2)sc1=O,-5,·,·,·,76*,·,75*,4
O=C(NC(=S)N(Cc1ccccc1)Cc1ccccc1)c1ccccc1F,-5,-15,5,3,65,3,21,21
CC(C)CC(=O)NC(=S)Nc1ccc(N2CCN(C(=O)c3cccs3)CC2)cc1,-7,7,15,41,65,0,85*,68
CN(C)c1ccc(C=c2c3ccccc3n3c2cc(-c2ccccc2)[n+]3C)cc1,9,·,·,86*,80*,·,93*,68
COc1ccc(C(=O)N2CCC[C@H]2C(=O)N2CCC[C@@H]2C(=O)NCc2ccccc2)cc1F,-4,·,·,·,·,·,·,·
O=S(=O)(NC1CCN(S(=O)(=O)c2ccc3c(c2)OCCO3)C1)c1c(F)cccc1F (stereo not drawn),-7,3,6,-12,-14,6,·,·
c1ccc(-c2cc(CSc3nc4ccccc4[nH]3)on2)cc1,-6,-38,14,-5,63,0,83*,51
Cc1ccc2c(CN(C)Cc3ccc(OC(F)F)cc3)cc(=O)oc2c1C,-10,-2,7,-1,56,0,43,54
O=C(c1ccccc1)N1CCN(C(=O)c2ccccc2)c2ccccc21,0,·,·,-22,13,·,·,·
Clc1ncnc2c1oc1ccccc12,-8,-133,-88,7,-159,-2,·,·
Cc1c(COC(=O)NC(C)C)c(COC(=O)NC(C)C)c2n1CS(=O)(=O)C2,-7,·,·,·,·,·,·,·
O=C(O)c1ccccc1C(=O)Nc1ccc(Oc2cccc3ccccc23)cc1,-7,·,·,12,67,·,-16,23
CSC(=S)NN=C(C)c1cccc(C)n1,-3,·,·,92*,66,·,38,32
COc1ccc(CNC(=O)c2ccc3ccccc3n2)cc1OC,-12,-25,10,13,85*,-1,60,44
Cc1cc(=O)oc2cc(OCC3CC(c4ccc(Cl)cc4)=NO3)ccc12 (stereo not drawn),-7,15,12,1,23,6,·,·
CCN(CC)S(=O)(=O)c1ccc(N2CCCC2)c(NC(=O)Cc2ccc(OC)cc2)c1,-3,-4,1,15,-31,0,·,·
O=c1c(Sc2ccccc2)c(C(F)(F)F)[nH]n1-c1ccccc1,-4,17,6,9,57,3,97*,74*
COc1ccccc1-c1oc2ccccc2c1C#CC1(O)CCCCC1,-7,11,-13,28,-28,·,·,·
COc1ccc(CNC(=O)C(c2ccncc2)N(C(=O)Cc2cccs2)c2ccccc2)cc1 (stereo not drawn),6,·,·,1,-33,·,·,·
Cc1ccc(S(=O)(=O)N2[C@@H](c3ccc(Br)cc3)C(C(=O)O)=CC[C@H]2c2ccc(C(C)C)cc2)cc1,-4,-6,-13,5,-11,·,·,·
C=CCN1C(=O)N(CC=C)c2cccc3cccc1c23,-10,-7,9,7,-27,4,·,·
O=C1C(=O)N(c2nccs2)C(c2ccccc2)/C1=C(\O)c1ccc2c(c1)OCCO2 (stereo not drawn),·,26,3,·,76*,11,82*,44
CCOC(=O)CNC(=O)CSc1nnc(NC(=O)c2ccc3c(c2)OCO3)s1,-1,20,17,-21,-18,2,·,·
SMILES,GalR3 antagonist,697 NFkB inh,Jurkat NFkB inh,Gli-Sufu antag,NR2E3 ag-1,NR2E3 ag-2,NR2E3 ag confirm,VP16 counter
Cc1[nH]c2ccccc2c1CC(=O)Nc1ccc(N(C)c2cccnc2)c(-c2ccc(F)c(F)c2)c1,-3,·,·,·,·,·,·,·
COc1cc(OC)cc(-c2cc3ccc(OC)cc3cn2)c1,-11,-228,-56,-132,-150,2,·,·
CC(OC(=O)c1cc(Br)ccc1O)C(=O)Nc1ccc(S(=O)(=O)N2CCCC2)cc1 (stereo not drawn),-1,-15,-22,-5,52,-1,-23,-4
CCc1noc(C)c1C(=O)N1CCN(c2cccc(C)c2C)CC1,-5,-10,0,6,-6,1,·,·
Cc1cc(C)n2c(=O)c3ccc(Cl)cc3nc2c1C#N,-6,0,-11,-7,-13,9,·,·
COc1cc(NC(=S)NC(=O)c2cc(C)cc(C)c2)ccc1NC(=O)c1cccs1,0,-14,2,-1,-32,2,·,·
OC(CN1CCCCC1)CN(c1ccccc1)c1ccccc1 (stereo not drawn),-5,-12,-7,13,-18,1,·,·
COc1ccccc1NC(=O)CSc1nnc(CNC(=O)c2ccco2)n1C,-6,19,15,2,2,-1,·,·
CCN(c1ccccc1)S(=O)(=O)c1ccc(C(=O)Nc2nnc(CSC)o2)cc1,-3,-13,8,-5,65,1,93*,32
Cc1cccc(Cl)c1NC(=O)N(C)c1ccccc1,-3,·,·,·,·,·,·,·
Cc1ccc(Cn2c(-c3nonc3N)nc3ccccc32)cc1,-9,4,33,6,-13,2,·,·
Nc1nc2c(C(=O)N3CCCC3)nnn2c2ccccc12,-6,·,·,·,·,·,·,·
C=CCO[C@H]1CN(C(=O)OC)[C@@H](c2ccccc2Br)C[C@H]1OCC=C,-6,·,·,·,·,·,·,·
COc1ccc(S(=O)(=O)Nc2ccc3c(c2)n(C)c(=O)n3C)cc1F,-11,-1,2,18,74*,-1,11,19
COCC1CCN(C(=O)c2cc(COc3cccc4cnccc34)on2)CC1,-8,-18,31,42,90*,-2,72*,69
COc1ccc([C@@H]2C[C@H]3[C@@H](CN2S(=O)(=O)c2ccccc2)C(=O)C[C@@H](c2cccc(Cl)c2)N3S(=O)(=O)c2ccc(C)cc2)cc1,·,·,·,·,62,·,72*,55
O=C(Nc1ccc(-c2n[nH]c(=S)o2)cc1)c1ccccc1Cl,-12,-24,7,-7,-61,1,·,·
